Consider 16 compounds from PubChem BioAssay.

One may read the viability as a read-out of living cells in per cent, often relative to untreated cells. As a reminder, the inhibition is the drop in the measured response relative to a control, in per cent.

Experiment [1] is described as follows: reducers of endogenous Her2 protein level, primary screen, SKBR3 breast tumor cells, AlphaScreen, ATP viability (AID 461;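 active = Her2 level under about 52% in both replicate screens, with viability over 70% of control, limit read from the data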;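 as to Her2 level: lower value means less Her2 protein in the cells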;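 as to viability: percent of carrier control wells set as 100% viability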). The note with it: 18-24 h, measured here: SKBR3 viability, ATP luminescence, at 10 µM.
In experiment [2] the target is Receptor tyrosine-protein kinase erbB-2 (Homo sapiens) (UniProt P04626). The description is as above. The note with it: 18-24 h, at 10 µM, stronger effect = lower value.
The nature of experiment [3]: SK-BR-3 cell growth inhibitors, pilot screen, 24 h, human (AID 572;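 active = viability at or below 10% of carrier control in both of two separate runs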;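 also: compound exposure lasted between 18 and 24 h rather than exactly 24 h; 100% = carrier-treated control wells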). The note with it: SK-BR-3 viability, CellTiter-Glo luminescence, at 10 µM, stronger effect = lower value. In general terms: In ATP-based viability assays light output follows the ATP content of the culture.
Experiment [4] is described as follows: HUVEC growth inhibition – cell-based, human, primary screen (AID 575).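 Also: 100% = median of untreated cell wells with 0.1% DMSO on each plate.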 The note with it: HUVEC proliferation, CellTiter-Glo luminescence, 72 h; at 10 µM; stronger effect = lower value. The method in brief:
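Assay system: primary human umbilical vein endothelial cells / Buffer or medium: endothelial basal medium with 2% FBS plus growth supplements / Compound dosing: one dose, 10 µM final, 0.1% DMSO / Timing: 72 h treatment at 37 °C / Signal: CTG luminescence / Benchmarks: 32 DMSO-only cell-control wells (high), 32 MePR drug-control wells (low) per plate / Plate: collagen-coated 384-well format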

Experiment [5] in a line: growth inhibitors of H69AR lung tumor, primary screen, human, duplicate replicates (AID 580;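 active = viability at or under a set limit in both replicates, limit being median viability minus 3 SD, cut at about 48% in these data, passing the limit was not always enough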;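 also: 100% = mean luminescence of untreated wells and 0% = no signal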). The note with it: H69AR lung tumor cells viability, ATP luminescence, 72 h; at 10 µM; stronger effect = lower value.
Experiment [6] in a line: reversal of MRP1-mediated doxorubicin resistance, pilot screen, H69AR cells, doxorubicin co-treatment (AID 601;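 active = viability loss from added drug above about 55%, and viability with drug at most 40%, in both replicates, limit read from the data, passing the limit was not always enough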). The note with it: CellTiter-Glo, 72 h, at 10 µM; for differential viability (reversal): stronger effect = higher value.
Experiment [7] can be described thus: 384-well plate pilot, post-Golgi transport modulator project, inhibition of yeast transport mutant growth (AID 636; in the data active = inhibition above about 31%). The note with it: absorbance 615 nm, about 18 h, stronger effect = higher value.
A short description of experiment [8]: growth suppression of yeast trafficking mutant, preliminary HTS, modulators of trafficking downstream of Golgi apparatus project, 1536-format plate, OD 615 nm (AID 637; in the data active = inhibition above about 30%). The note with it: yeast transport mutant growth, absorbance 615 nm, 18 h; stronger effect = higher value.
Where [9] appears, read: H69AR cells + 2 uM doxorubicin, measured here: viability with 2 uM doxorubicin, stronger effect = lower value.
[10] abbreviates: H69AR cells, compound alone cytotoxicity.

Active and inactive are the calls of the source.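 The calls were made as follows, unless noted: active = viability at or below 30% in both replicate assays; inconclusive = viability at or below 30% in just one of the two assays; inactive = the rest.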

Sequence of Receptor tyrosine-protein kinase erbB-2 (Homo sapiens) (P04626 whole entry, looked up): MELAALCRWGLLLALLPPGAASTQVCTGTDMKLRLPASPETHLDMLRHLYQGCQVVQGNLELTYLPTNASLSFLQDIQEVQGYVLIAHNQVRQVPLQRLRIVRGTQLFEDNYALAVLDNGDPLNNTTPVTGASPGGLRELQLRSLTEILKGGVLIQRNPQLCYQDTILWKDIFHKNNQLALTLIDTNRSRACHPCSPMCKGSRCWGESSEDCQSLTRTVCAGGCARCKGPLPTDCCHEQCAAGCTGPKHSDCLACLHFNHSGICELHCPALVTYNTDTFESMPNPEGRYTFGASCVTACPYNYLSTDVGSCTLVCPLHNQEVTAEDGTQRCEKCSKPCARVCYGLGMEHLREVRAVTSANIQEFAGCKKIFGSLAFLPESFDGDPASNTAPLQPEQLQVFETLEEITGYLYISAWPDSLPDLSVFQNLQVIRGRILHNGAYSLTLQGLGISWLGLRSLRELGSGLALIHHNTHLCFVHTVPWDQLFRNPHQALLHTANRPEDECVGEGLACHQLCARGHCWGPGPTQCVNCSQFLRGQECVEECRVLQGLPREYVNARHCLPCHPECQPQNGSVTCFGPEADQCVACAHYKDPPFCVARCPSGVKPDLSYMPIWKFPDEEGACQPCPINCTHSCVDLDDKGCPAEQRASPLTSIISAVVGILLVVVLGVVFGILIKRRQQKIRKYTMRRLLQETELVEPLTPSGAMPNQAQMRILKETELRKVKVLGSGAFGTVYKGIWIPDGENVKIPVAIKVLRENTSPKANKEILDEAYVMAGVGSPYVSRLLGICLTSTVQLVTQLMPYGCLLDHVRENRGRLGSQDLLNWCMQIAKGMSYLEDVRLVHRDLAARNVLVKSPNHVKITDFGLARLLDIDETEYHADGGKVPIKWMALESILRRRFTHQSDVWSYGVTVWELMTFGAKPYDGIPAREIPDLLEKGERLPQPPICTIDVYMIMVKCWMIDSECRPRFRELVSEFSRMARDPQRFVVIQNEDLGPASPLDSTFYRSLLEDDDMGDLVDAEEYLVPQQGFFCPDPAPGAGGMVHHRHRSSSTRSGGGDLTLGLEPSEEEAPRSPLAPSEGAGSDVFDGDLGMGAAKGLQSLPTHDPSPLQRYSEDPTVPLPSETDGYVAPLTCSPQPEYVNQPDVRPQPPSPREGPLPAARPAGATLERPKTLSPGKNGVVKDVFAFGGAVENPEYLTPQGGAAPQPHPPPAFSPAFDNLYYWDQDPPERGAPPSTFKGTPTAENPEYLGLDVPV

For `O=C(NCc1ccc(Cl)cc1)c1ccc(COCC(F)(F)F)o1`, the viability in experiment [1] is 100%; in experiment [3] it was 100% (inactive); in experiment [4] it was 88.5% (inactive); in experiment [5], 101% (inactive); in experiment [6] (setting [9]), 79.7%; in experiment [6] (setting [10]), 101%. The Her2 level in experiment [2] was 91% (inactive). For the same compound, in experiment [6] (H69AR cells + 2 uM doxorubicin), the differential viability (reversal) is 20.9% (inactive). Further, the values for the inhibition in experiment [7] and in experiment [8] were -1.45% (inactive) and -5.27% (inactive), respectively.

On to `CCCc1cc(=O)n2[nH]cnc2n1`, for which the viability in experiment [1] is 104%; in experiment [3], 104% (inactive); in experiment [4], 110% (inactive); in experiment [5], 100% (inactive); in experiment [6] (setting [9]), 96.6%; in experiment [6] (setting [10]), 100%. Also, in experiment [2], the Her2 level was 102% (inactive). Also, in experiment [6] (H69AR cells + 2 uM doxorubicin), the differential viability (reversal) is 3.53% (inactive). Moreover, the inhibition in experiment [7] was -6.22% (inactive); in experiment [8], 0.67% (inactive).

For `CO/C([O-])=N/c1c[n+](-c2ccc(C)cc2)no1`, the viability in experiment [1] was 100%; in experiment [3], 100% (inactive); in experiment [4], 109% (inactive); in experiment [5], 90.5% (inactive); in experiment [6] (setting [9]), 91.3%; in experiment [6] (setting [10]), 90.5%. Also, the Her2 level in experiment [2] is 92.5% (inactive). Also, the differential viability (reversal) in experiment [6] (H69AR cells + 2 uM doxorubicin) is -0.875% (inactive). In addition, the inhibition in experiment [7] is -6.49% (inactive); in experiment [8] it was 7.38% (inactive).

Regarding `Cc1cccc(NC(=O)c2cnc3sccn3c2=O)n1`, the viability in experiment [1] is 99%; in experiment [3], 99% (inactive); in experiment [4] it was 95.8% (inactive); in experiment [5], 100% (inactive); in experiment [6] (setting [9]) it was 92.2%; in experiment [6] (setting [10]) it was 100%. In experiment [2], the Her2 level was 98.5% (inactive). In addition, the differential viability (reversal) in experiment [6] (H69AR cells + 2 uM doxorubicin) is 8.25% (inactive). Also, the inhibition in experiment [7] is 0.13% (inactive); in experiment [8], 2.83% (inactive).

As to `CS(=O)(=O)NCc1nnc(SCC(=O)NC2CCCCC2)n1-c1ccc(F)cc1`, the viability in experiment [1] was 98.5%; in experiment [3] it was 98.5% (inactive); in experiment [4], 102% (inactive); in experiment [5], 97.6% (inactive); in experiment [6] (setting [9]) it was 88.4%; in experiment [6] (setting [10]), 97.6%. In addition, the Her2 level in experiment [2] is 100% (inactive). Besides, the differential viability (reversal) in experiment [6] (H69AR cells + 2 uM doxorubicin) was 9.24% (inactive). Besides, the inhibition was -6.18% (inactive) in experiment [7] and 12.3% (inactive) in experiment [8].

As for `CCC(C)(C)n1nnnc1C(c1ccc(OC)c(OC)c1)N1CCN(c2ccccc2)CC1` (stereo not given), the viability is 85% in experiment [1]; 85% (inactive) in experiment [3]; 90.2% (inactive) in experiment [4]; 88.8% (inactive) in experiment [5]; 78.9% in experiment [6] (setting [9]); 88.8% in experiment [6] (setting [10]). The Her2 level in experiment [2] was 86% (inactive). For the same compound, the differential viability (reversal) in experiment [6] (H69AR cells + 2 uM doxorubicin) is 9.98% (inactive). The inhibition in experiment [7] is -7.67% (inactive); in experiment [8], -0.16% (inactive).

As for `Cc1cc(=O)[nH]c(S/C=C/c2ccccc2)n1`, the viability was 91.5% in experiment [1]; 91.5% (inactive) in experiment [3]; 77% (inactive) in experiment [4]; 79.9% (inactive) in experiment [5]; 79.4% in experiment [6] (setting [9]); 79.9% in experiment [6] (setting [10]). Besides, in experiment [2], the Her2 level is 95% (inactive). Further, in experiment [6] (H69AR cells + 2 uM doxorubicin), the differential viability (reversal) was 0.47% (inactive). For the same compound, the inhibition is -3.12% (inactive) in experiment [7] and -2.86% (inactive) in experiment [8].

With `Cc1onc(-c2ccccc2)c1C(=O)N1CCN(C(=O)c2ccco2)CC1`, the viability was 98% in experiment [1]; 98% (inactive) in experiment [3]; 101% (inactive) in experiment [4]; 88.4% (inactive) in experiment [5]; 90.5% in experiment [6] (setting [9]); 88.4% in experiment [6] (setting [10]). Also, the Her2 level in experiment [2] is 98.5% (inactive). In experiment [6] (H69AR cells + 2 uM doxorubicin), the differential viability (reversal) is -2.1% (inactive). The inhibition in experiment [7] was -6.67% (inactive); in experiment [8], 5.32% (inactive).

As for `CC(C)(C)n1nnnc1C(c1cccs1)N1CCN(Cc2ccccc2)CC1` (stereo not given), the viability in experiment [1] was 90%; in experiment [3], 90% (inactive); in experiment [4], 86% (inactive); in experiment [5], 84.3% (inactive); in experiment [6] (setting [9]), 83.6%; in experiment [6] (setting [10]) it was 84.3%. For the same compound, in experiment [2], the Her2 level was 98.5% (inactive). Besides, the differential viability (reversal) in experiment [6] (H69AR cells + 2 uM doxorubicin) was 0.73% (inactive). Besides, the inhibition in experiment [7] was -4.16% (inactive); in experiment [8], -2.86% (inactive).

Regarding `OC(CN1CCCCC1)Cn1c(C(F)(F)F)nc2ccccc21` (stereo not given), the viability is 85.5% in experiment [1]; 85.5% (inactive) in experiment [3]; 105% (inactive) in experiment [4]; 83.4% (inactive) in experiment [5]; 86.4% in experiment [6] (setting [9]); 83.4% in experiment [6] (setting [10]). Also, in experiment [2], the Her2 level is 103% (inactive). Moreover, in experiment [6] (H69AR cells + 2 uM doxorubicin), the differential viability (reversal) is -3.04% (inactive). Moreover, the inhibition was 0% (inactive) in experiment [7] and 3.5% (inactive) in experiment [8].

For `CCCn1c(SCC(=O)NC(C)(C)C)nnc1C(C)C`, the viability is 110% in experiment [1]; 110% (inactive) in experiment [3]; 95.9% (inactive) in experiment [4]; 93% (inactive) in experiment [5]; 89.1% in experiment [6] (setting [9]); 93% in experiment [6] (setting [10]). Moreover, in experiment [2], the Her2 level was 79.5% (inactive). Besides, in experiment [6] (H69AR cells + 2 uM doxorubicin), the differential viability (reversal) is 3.9% (inactive). The inhibition in experiment [7] was -4.32% (inactive); in experiment [8], 17.6% (inactive).

Turning to `CCc1nnc(NC(=O)c2ccc(-c3cccc(C(F)(F)F)c3)o2)s1`, the viability is 102% in experiment [1]; 102% (inactive) in experiment [3]; 102% (inactive) in experiment [4]; 91.4% (inactive) in experiment [5]; 80.2% in experiment [6] (setting [9]); 91.4% in experiment [6] (setting [10]). For the same compound, the Her2 level in experiment [2] was 130% (inactive). The differential viability (reversal) in experiment [6] (H69AR cells + 2 uM doxorubicin) was 11.2% (inactive). In addition, the inhibition was -5.6% (inactive) in experiment [7] and -4.03% (inactive) in experiment [8].

As to `COc1ccc(-c2noc(CN3C(=O)c4ccccc4C3=O)n2)cc1`, the viability in experiment [1] is 102%; in experiment [3] it was 102% (inactive); in experiment [4], 97.5% (inactive); in experiment [5], 102% (inactive); in experiment [6] (setting [9]) it was 96.4%; in experiment [6] (setting [10]) it was 102%. For the same compound, in experiment [2], the Her2 level was 108% (inactive). The differential viability (reversal) in experiment [6] (H69AR cells + 2 uM doxorubicin) was 5.23% (inactive). Besides, the inhibition in experiment [7] is -0.92% (inactive); in experiment [8], 11.3% (inactive).

In the case of `Nc1c(C(=O)NCc2ccco2)nnn1Cc1ccccc1`, the viability in experiment [1] was 85.5%; in experiment [3], 85.5% (inactive); in experiment [4], 92.1% (inactive); in experiment [5] it was 96% (inactive); in experiment [6] (setting [9]) it was 95.1%; in experiment [6] (setting [10]), 96%. Further, in experiment [2], the Her2 level was 102% (inactive). The differential viability (reversal) in experiment [6] (H69AR cells + 2 uM doxorubicin) is 0.935% (inactive). Moreover, the values for the inhibition in experiment [7] and in experiment [8] were -6.32% (inactive) and 3.33% (inactive), respectively.

Regarding `Cc1nc2oc3c(NCc4ccccn4)ncnc3c2c2c1COC(C)(C)C2`, the viability in experiment [1] was 90%; in experiment [3], 90% (inactive); in experiment [4], 85.9% (inactive); in experiment [5] it was 99.2% (inactive); in experiment [6] (setting [9]) it was 92.2%; in experiment [6] (setting [10]), 99.2%. In experiment [2], the Her2 level is 89% (inactive). For the same compound, the differential viability (reversal) in experiment [6] (H69AR cells + 2 uM doxorubicin) was 7.06% (inactive). Also, the inhibition in experiment [7] was -4.4% (inactive); in experiment [8], -1.59% (inactive).

In the case of `COC(=O)Cn1c(C)nc2c(sc3nc(C)cc(C)c32)c1=O`, the viability was 110% in experiment [1]; 110% (inactive) in experiment [3]; 105% (inactive) in experiment [4]; 97.6% (inactive) in experiment [5]; 90.1% in experiment [6] (setting [9]); 97.6% in experiment [6] (setting [10]). For the same compound, in experiment [2], the Her2 level is 113% (inactive). The differential viability (reversal) in experiment [6] (H69AR cells + 2 uM doxorubicin) is 7.48% (inactive). For the same compound, the inhibition in experiment [7] is -4.61% (inactive); in experiment [8], 2.79% (inactive).
